Assay [1] addresses T1, Sodium-dependent serotonin transporter (Rattus norvegicus, UniProt P31652). The experiment in a line: Inhibition of [3H]paroxetine binding to rat cortex serotonin transporter. A digest of the protocol:
(§1)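 Male Sprague-Dawley rat (200-250 g) brain tissue, 1.5 mg original wet weight, in 50 mM Tris, 120 mM NaCl, 5 mM KCl, pH 7.4, with 0.2 nM [3H]paroxetine and 10 test concentrations, 90 min at room temperature. 1 µM citalopram defines nonspecific binding. GF/B filtration.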

The target of assay [2] is T2, Norepinephrine transporter (Rattus norvegicus, UniProt Q9WTR4). Put plainly: Inhibition of [3H]nisoxetine binding to rat cerebral cortex norepinephrine transporter. It is filed as tissue-based. An outline of the steps: (§2)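 Male Sprague-Dawley rat (200-250 g) cerebral cortex, 8 mg per tube, in 50 mM Tris, 120 mM NaCl, 5 mM KCl, pH 7.4 at 4 °C, with [3H]nisoxetine and 10 test concentrations. 1 µM desipramine defines nonspecific binding. GF/B filtration, ice-cold washes.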

For assay [3], the target named is T1, Sodium-dependent serotonin transporter. Put plainly: Displacement of [3H]paroxetine from serotonin transporter (5-HT) of rat cerebral cortex. It is filed as tissue-based. A digest of the protocol:
as §1
On the technique in general: In a radioligand displacement assay an active substance lowers the binding of a labelled ligand.

For assay [4], the target named is Sodium-dependent dopamine transporter (Rattus norvegicus, UniProt P23977). The experiment in a line: Inhibition of [3H]WIN-35428 binding to rat striatal dopamine transporter.
Assay [5] deals with T2, Norepinephrine transporter. Put plainly: Displacement of [3H]nisoxetine from norepinephrine transporter (NET) of rat cerebral cortex. It is filed as tissue-based. An outline of the steps:
as §2

We go through 7 molecules from ChEMBL document CHEMBL1139532, “Synthesis and monoamine transporter binding properties of 3alpha-(substituted phenyl)nortropane-2beta-carboxylic acid methyl esters. Norepinephrine transporter selective compounds” (J Med Chem, 2005).

As usually defined, the IC50 is the concentration needed to halve the response being measured. High values mean a need for much substance, low ones inhibition by little substance. The term Ki denotes a dissociation constant, usually derived from enzyme kinetics or from competition with a known ligand. High values mean weaker binding, low ones tighter binding.

The structures appear in SMILES notation.

T2 sequence (Q9WTR4 whole entry): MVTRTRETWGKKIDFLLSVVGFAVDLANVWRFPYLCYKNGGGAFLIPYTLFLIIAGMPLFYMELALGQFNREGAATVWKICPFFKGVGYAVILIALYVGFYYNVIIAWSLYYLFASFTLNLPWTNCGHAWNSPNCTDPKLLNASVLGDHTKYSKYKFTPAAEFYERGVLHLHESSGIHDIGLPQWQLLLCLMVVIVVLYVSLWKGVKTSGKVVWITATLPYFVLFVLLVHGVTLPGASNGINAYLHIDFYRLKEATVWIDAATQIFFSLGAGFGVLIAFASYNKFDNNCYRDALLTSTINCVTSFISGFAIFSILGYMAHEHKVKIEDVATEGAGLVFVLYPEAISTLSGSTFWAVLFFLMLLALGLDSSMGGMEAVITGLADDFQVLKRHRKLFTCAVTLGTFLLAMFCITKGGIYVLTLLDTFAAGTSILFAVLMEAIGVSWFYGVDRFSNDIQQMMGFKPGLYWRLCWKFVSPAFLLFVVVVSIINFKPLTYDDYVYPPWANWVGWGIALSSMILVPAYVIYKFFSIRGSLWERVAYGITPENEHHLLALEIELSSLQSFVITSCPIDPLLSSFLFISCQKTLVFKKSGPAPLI
T1 sequence (P31652 whole entry): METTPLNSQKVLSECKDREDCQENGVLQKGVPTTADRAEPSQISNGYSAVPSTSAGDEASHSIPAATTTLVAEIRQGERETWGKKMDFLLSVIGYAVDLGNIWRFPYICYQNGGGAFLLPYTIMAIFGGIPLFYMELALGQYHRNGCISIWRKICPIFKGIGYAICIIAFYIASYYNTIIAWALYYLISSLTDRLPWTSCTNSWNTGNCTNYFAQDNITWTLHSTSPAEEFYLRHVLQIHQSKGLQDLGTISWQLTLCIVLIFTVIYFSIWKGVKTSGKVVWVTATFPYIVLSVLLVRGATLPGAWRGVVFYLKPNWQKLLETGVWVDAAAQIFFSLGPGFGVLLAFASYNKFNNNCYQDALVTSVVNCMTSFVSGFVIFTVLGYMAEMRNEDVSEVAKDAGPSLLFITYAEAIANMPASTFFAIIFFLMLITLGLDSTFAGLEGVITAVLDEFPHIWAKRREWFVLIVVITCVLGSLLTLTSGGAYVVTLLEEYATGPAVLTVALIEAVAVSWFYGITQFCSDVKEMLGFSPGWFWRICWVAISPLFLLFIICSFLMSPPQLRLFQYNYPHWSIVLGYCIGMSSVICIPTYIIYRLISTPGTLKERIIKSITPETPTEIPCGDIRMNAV
Sequence of Sodium-dependent dopamine transporter (P23977 whole entry): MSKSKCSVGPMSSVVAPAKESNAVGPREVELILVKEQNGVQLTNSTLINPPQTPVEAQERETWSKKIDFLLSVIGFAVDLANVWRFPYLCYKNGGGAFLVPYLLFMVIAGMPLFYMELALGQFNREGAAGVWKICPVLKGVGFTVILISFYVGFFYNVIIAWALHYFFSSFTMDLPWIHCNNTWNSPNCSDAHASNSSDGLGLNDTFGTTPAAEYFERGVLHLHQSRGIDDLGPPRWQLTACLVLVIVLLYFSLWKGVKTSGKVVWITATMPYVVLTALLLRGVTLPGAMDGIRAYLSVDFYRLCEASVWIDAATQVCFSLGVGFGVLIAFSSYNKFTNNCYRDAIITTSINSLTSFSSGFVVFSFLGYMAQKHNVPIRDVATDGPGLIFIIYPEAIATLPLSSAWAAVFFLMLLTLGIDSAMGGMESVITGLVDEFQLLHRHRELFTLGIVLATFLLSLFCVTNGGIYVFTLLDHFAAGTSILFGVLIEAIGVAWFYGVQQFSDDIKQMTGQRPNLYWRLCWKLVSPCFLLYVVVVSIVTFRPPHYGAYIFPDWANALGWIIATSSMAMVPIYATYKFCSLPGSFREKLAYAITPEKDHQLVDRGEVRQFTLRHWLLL

Turning to `COC(=O)C1C(c2ccc(F)c(C)c2)CC2CCC1N2C` (centres undefined), the IC50 in assay [1] came to 1160 nM; in assay [2], 148 nM; in assay [4], 13.7 nM. Moreover, the Ki in assay [3] is 258 nM; in assay [5], 74 nM.

With `COC(=O)C1C(c2ccc(C)c(F)c2)CC2CCC1N2C` (centres undefined), the IC50 is 1150 nM in assay [1] and 7.38 nM in assay [4]. Also, the Ki came to 282 nM in assay [3] and 22.4 nM in assay [5].

Take `COC(=O)C1C2CCC(CC1c1cccc(F)c1)N2` (centres undefined): the values for the IC50 in assay [1], in assay [2] and in assay [4] were 110 nM, 9.7 nM and 2.36 nM, respectively. Further, the Ki amounted to 26.8 nM in assay [3] and 4 nM in assay [5].

Take `COC(=O)C1C2CCC(CC1c1ccc(F)c(C)c1)N2` (centres undefined): the IC50 in assay [1] was 69.8 nM; in assay [2] it was 4.23 nM; in assay [4], 9.38 nM. For the same molecule, the Ki in assay [3] came out at 17.1 nM; in assay [5], 2.12 nM.

For the molecule `COC(=O)C1C2CCC(CC1c1ccc(C)c(F)c1)N2` (centres undefined), the IC50 in assay [1] amounted to 97.4 nM; in assay [2], 0.86 nM; in assay [4] it was 9 nM. Besides, the Ki turned out to be 23.8 nM in assay [3] and 0.43 nM in assay [5].

As to `COC(=O)C1C2CCC(CC1c1ccc(F)c(F)c1)N2` (centres undefined), the IC50 worked out at 226 nM in assay [1], 6.3 nM in assay [2] and 5.61 nM in assay [4]. Also, the Ki in assay [3] turned out to be 55.3 nM; in assay [5], 2.6 nM.

Turning to `COC(=O)C1C2CCC(CC1c1cc(F)cc(F)c1)N2` (centres undefined), the IC50 in assay [1] is 55.8 nM; in assay [2] it was 4.1 nM; in assay [4], 2.35 nM. The Ki in assay [3] was determined as 13.7 nM; in assay [5] it was 2.05 nM.
